In ChEMBL document CHEMBL1150829, “Novel cytotoxic 4-phenylfuranocoumarins from Calophyllum dispar” (2001):
In brackets after ≈: the same amount, converted by molar mass.

What was measured:
[1] = test system: KB; assay: Growth inhibition of human KB cells at 5 to 6 ug/mL after 72 hrs by neutral red staining; format: functional
[2] = test system: KB; assay: Cytotoxicity against human KB cells after 72 hrs by neutral red staining; format: functional; details: read-out: ED50 (the source's name)
Summary of the method: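 Human nasopharyngeal carcinoma KB cells exposed in triplicate to five concentrations (50 to 0.01 µg/mL) of pure compound, or none, for 72 h at 37 °C. Living cells stained with neutral red and optical density read at 540 nm. ED50 is the concentration inhibiting cell growth to 50% of control.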

SMILES	Inhibition [1] [%]	EC50 [2] [µg/mL]
CCCC(=O)c1c(O)c2c(c3c(-c4ccccc4)cc(=O)oc13)O[C@H](C(C)(C)O)C2	50	
C=C(C)[C@@H]1Cc2c(c(C(=O)CC(C)C)c(O)c3c(-c4ccccc4)cc(=O)oc23)O1		40 (≈ 98.9 µM)
CCCC(=O)c1c2c(c3oc(=O)cc(-c4ccccc4)c3c1O)C[C@@H](C(C)(C)O)O2		6 (≈ 14.7 µM)
CCC(C)C(=O)c1c(O)c2c(c3c(-c4ccccc4)cc(=O)oc13)O[C@H](C(C)(C)O)C2 (stereo not given in full)	50	15 (≈ 35.5 µM)
CCC(C)C(=O)c1c2c(c3oc(=O)cc(-c4ccccc4)c3c1O)C[C@@H](C(C)(C)O)O2 (stereo not given in full)		5 (≈ 11.8 µM)
CC(C)CC(=O)c1c2c(c3oc(=O)cc(-c4ccccc4)c3c1O)C[C@@H](C(C)(C)O)O2 [CYCLOMAMMEISIN]		6 (≈ 14.2 µM)
CC(C)CC(=O)c1c(O)c2c(c3c(-c4ccccc4)cc(=O)oc13)O[C@H](C(C)(C)O)C2	50	9 (≈ 21.3 µM)
COc1cccc2c1C(=O)c1c(O)c3c(c(O)c1C2=O)C[C@@](O)(C(=O)CO)C[C@@H]3O[C@H]1C[C@H](N)[C@H](O)[C@H](C)O1 [DOXORUBICIN]		0.058 (≈ 0.107 µM)
